Active and inactive are the calls of the source. The rule behind the calls is not given here.
How the values were obtained:
Myeloperoxidase [1] = molecular target: T1, Myeloperoxidase (Homo sapiens, UniProt P05164); experiment: Inhibition of human PMN leukocytes MPO peroxidation activity using H2O2 as substrate preincubated for 10 mins followed by H2O2 addition and measured for 15 mins by amplex red reagent based assay
T1 sequence (P05164 whole entry): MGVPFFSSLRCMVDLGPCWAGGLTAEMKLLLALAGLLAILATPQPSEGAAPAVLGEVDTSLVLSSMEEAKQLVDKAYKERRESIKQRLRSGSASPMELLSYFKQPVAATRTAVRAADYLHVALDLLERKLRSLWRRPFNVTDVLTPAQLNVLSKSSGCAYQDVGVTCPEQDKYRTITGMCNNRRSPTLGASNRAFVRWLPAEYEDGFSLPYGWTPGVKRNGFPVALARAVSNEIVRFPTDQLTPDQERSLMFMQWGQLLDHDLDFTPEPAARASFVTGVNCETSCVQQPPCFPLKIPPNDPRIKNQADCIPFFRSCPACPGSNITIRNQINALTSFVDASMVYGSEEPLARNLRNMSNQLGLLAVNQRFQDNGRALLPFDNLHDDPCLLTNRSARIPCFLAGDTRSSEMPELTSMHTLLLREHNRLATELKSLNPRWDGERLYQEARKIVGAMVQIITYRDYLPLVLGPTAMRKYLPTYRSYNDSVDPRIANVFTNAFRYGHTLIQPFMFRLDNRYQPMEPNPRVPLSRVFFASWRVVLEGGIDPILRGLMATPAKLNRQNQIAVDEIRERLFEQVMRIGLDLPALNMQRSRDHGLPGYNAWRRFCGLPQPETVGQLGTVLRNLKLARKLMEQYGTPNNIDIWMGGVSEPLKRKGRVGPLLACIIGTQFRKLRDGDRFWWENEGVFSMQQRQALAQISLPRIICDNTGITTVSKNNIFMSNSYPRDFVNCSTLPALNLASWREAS

Cytochrome P450 3A4 = Cytochrome P450 3A4 (Homo sapiens, UniProt P08684); experiment: Inhibition of CYP3A4 (unknown origin); type: ADME
Myeloperoxidase [2] = molecular target: T1, Myeloperoxidase; experiment: Inhibition of human PMN leukocytes MPO chlorination activity using H2O2 as substrate preincubated for 10 mins followed by H2O2 addition and measured for 15 mins in presence of NaCl by aminophenyl fluorescein based assay
[3] = Half life in pH 1 solution; type: physicochemical
[4] = AUC in mouse at 3 mg/kg, po after 8 hrs; type: ADME, organism-based; set-up: dose 3 mg/kg, time < 8 hr, route oral; conditions: in vivo
[5] = molecular target: T2, Methylated-DNA--protein-cysteine methyltransferase (Homo sapiens, UniProt P16455); experiment: Inhibition of recombinant human N-terminal His-tagged MGMT (1 to 207 residues) expressed in Escherichia coli using O-6-benzylguanine as substrate after 30 mins by LC-MS analysis; conditions: 0.5 h
T2 sequence (P16455 whole entry): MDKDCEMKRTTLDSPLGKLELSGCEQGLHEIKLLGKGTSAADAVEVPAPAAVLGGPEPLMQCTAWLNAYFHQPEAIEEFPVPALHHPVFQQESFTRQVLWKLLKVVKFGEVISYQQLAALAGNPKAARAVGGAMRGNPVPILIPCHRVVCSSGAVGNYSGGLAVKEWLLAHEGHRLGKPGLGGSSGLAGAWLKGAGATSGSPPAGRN

Eosinophil peroxidase = molecular target: T3, Eosinophil peroxidase (Homo sapiens, UniProt P11678); experiment: Inhibition of human EPX bromination activity assessed as reduction in H2O2 catalyzed 3-bromo tyrosine formation from tyrosine and potassium bromide preincubated for 10 mins followed by tyrosine/potassium bromide/H2O2 addition measured after 15 mins by RP-UPLC analysis
T3 sequence (P11678 whole entry): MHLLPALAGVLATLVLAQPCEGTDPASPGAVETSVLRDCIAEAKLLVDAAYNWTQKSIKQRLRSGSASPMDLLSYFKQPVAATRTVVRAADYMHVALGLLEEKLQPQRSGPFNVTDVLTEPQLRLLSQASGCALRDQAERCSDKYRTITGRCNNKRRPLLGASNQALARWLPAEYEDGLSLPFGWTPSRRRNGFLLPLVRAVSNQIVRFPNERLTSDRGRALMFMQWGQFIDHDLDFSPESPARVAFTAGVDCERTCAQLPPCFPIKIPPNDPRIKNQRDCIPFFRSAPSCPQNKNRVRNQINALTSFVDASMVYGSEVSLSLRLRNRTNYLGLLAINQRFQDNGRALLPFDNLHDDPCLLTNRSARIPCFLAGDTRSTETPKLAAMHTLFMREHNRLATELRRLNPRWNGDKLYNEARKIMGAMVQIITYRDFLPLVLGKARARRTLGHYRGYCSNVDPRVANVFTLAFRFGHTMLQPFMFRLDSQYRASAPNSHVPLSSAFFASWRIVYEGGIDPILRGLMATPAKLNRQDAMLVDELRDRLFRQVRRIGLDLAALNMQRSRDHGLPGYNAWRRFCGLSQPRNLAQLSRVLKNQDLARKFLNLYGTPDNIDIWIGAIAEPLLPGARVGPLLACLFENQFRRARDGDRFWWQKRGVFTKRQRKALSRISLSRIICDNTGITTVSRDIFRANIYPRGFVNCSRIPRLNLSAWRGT

Thyroid peroxidase = molecular target: T4, Thyroid peroxidase (Homo sapiens, UniProt P07202); experiment: Inhibition of human TPO assessed as reduction in H2O2 catalyzed 3,5-iodo tyrosine formation from 3-iodotyrosine and potassium iodide preincubated for 10 mins followed by tyrosine/potassium bromide/H2O2 addition measured after 15 mins
T4 sequence (P07202 whole entry): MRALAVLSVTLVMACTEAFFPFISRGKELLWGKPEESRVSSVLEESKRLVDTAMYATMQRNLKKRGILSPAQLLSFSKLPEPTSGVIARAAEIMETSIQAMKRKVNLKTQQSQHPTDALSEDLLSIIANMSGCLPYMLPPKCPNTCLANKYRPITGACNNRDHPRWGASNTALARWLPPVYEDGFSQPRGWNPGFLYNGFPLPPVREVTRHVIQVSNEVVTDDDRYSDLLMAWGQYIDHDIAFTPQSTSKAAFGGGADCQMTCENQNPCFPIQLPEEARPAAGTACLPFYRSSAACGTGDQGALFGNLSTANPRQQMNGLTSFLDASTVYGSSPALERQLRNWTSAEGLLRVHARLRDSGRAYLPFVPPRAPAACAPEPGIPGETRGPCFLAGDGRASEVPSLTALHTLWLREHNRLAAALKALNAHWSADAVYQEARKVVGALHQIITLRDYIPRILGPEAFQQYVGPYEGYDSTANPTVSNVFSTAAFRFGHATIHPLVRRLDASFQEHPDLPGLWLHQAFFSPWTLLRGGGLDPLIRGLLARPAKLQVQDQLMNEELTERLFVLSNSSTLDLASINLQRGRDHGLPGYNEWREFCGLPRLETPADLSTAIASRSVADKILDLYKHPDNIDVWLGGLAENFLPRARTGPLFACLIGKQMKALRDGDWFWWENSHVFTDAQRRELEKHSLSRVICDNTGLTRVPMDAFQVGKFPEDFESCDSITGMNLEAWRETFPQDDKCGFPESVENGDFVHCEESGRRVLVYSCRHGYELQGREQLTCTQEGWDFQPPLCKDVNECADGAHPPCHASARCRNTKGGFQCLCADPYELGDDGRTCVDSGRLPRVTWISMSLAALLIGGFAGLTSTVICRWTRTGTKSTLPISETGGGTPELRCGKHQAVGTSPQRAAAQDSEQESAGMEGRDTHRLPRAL

Lactoperoxidase = Lactoperoxidase (Homo sapiens, UniProt P22079); experiment: Inhibition of human LPO assessed as reduction in H2O2 catalyzed 3,5-iodo tyrosine formation from 3-iodotyrosine and potassium iodide preincubated for 10 mins followed by tyrosine/potassium bromide/H2O2 addition measured after 15 mins
[6] = Protein binding in human plasma; type: ADME, cell-free; conditions: read-out: PPB (converted)
[7] = Protein binding in mouse plasma; type: ADME, cell-free; conditions: read-out: PPB (converted)
[8] = Cmax in mouse at 3 mg/kg, po; type: ADME, organism-based; set-up: dose 3 mg/kg, route oral; conditions: in vivo
Mus musculus [9] = experiment: In vivo inhibition of PMA-stimulated MPO in human MPO transgenic mouse model of acute inflammation assessed as reduction in hypochlorous acid production in blood administered orally 20 mins prior to PMA stimulation and measured after 2 mins by luminol chemiluminescence assay; type: functional, organism-based
Outline: (§1)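 Mice were dosed with test compound, then given PMA 20 minutes later to stimulate MPO through neutrophil degranulation. After 2 minutes, blood samples were treated with luminol. Chemiluminescence was read as MPO-dependent hypochlorous acid production.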

Mus musculus [10] = experiment: In vivo inhibition of […] in mouse model of acute inflammation at 10 to 30 mg/kg, po; type: functional, organism-based
Mus musculus [11] = experiment: In vivo inhibition of PMA-stimulated MPO in human MPO transgenic mouse model of acute inflammation assessed as reduction in hypochlorous acid production in blood at 10 mg/kg, po administered 20 mins prior to PMA stimulation and measured after 2 mins by luminol chemiluminescence assay relative to control; type: functional; outline: as §1
Mus musculus [12] = experiment: In vivo inhibition of PMA-stimulated MPO in human MPO transgenic mouse model of acute inflammation assessed as reduction in hypochlorous acid production in blood at 30 mg/kg, po administered 20 mins prior to PMA stimulation and measured after 2 mins by luminol chemiluminescence assay relative to control; type: functional; outline: as §1
[13] = Plasma concentration in human MPO transgenic mouse model of PMA-induced acute inflammation at 10 mg/kg, po; type: ADME, organism-based; conditions: in vivo
[14] = Plasma concentration in human MPO transgenic mouse model of PMA-induced acute inflammation at 30 mg/kg, po; type: ADME, organism-based; conditions: in vivo

Cytochrome P450 3A4, sequence (P08684 whole entry): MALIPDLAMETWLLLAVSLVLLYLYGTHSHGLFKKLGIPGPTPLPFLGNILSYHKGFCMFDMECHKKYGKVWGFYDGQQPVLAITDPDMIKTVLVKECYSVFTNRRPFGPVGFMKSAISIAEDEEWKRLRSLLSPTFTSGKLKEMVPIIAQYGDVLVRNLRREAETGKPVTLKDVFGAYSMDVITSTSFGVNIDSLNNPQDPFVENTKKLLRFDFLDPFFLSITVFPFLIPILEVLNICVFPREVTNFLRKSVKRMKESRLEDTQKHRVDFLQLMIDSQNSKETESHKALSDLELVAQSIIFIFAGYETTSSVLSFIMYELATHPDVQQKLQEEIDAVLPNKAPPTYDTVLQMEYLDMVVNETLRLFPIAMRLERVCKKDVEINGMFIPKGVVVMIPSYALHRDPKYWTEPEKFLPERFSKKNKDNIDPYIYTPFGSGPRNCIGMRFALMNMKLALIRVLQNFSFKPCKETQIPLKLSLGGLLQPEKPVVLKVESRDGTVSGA
Lactoperoxidase, sequence (P22079 whole entry): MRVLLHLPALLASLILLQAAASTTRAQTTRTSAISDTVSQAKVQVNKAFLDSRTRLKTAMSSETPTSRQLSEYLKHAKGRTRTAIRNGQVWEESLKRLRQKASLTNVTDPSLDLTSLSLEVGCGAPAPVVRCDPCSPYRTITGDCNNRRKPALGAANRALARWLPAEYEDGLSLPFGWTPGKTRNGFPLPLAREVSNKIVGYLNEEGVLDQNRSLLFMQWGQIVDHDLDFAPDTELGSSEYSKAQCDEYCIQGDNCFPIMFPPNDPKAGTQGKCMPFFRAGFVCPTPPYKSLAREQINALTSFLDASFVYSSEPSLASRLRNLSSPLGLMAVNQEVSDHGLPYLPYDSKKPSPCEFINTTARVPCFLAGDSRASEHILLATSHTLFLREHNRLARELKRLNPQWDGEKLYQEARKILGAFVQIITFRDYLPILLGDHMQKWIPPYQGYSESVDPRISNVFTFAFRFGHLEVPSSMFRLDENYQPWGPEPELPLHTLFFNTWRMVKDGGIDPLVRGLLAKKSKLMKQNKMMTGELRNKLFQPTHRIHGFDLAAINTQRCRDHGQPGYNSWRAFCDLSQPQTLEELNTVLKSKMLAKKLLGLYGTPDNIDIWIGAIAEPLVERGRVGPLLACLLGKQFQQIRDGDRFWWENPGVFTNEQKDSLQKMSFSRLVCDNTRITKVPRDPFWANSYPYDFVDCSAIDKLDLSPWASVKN

Cn1cc(-c2cccc(COc3cc(N)nc4[nH]nnc34)c2)cn1
IC50 (Myeloperoxidase [1]): 78 nM

Nc1cc(OCc2cc(-c3cccc(F)c3)ccc2Cl)c2nn[nH]c2n1
IC50 (Myeloperoxidase [1]): 24 nM | IC50 (Cytochrome P450 3A4): 60 nM

Nc1cc(SCc2nn(-c3ccccc3)nc2C(F)F)c2nn[nH]c2n1
IC50 (Myeloperoxidase [1]): 8.5 nM

Nc1cc(OCc2ccccc2Cl)c2nn[nH]c2n1
IC50 (Myeloperoxidase [1]): 26 nM

Nc1cc(OCc2ccccc2F)c2nn[nH]c2n1
IC50 (Myeloperoxidase [1]): 30 nM

Nc1nc(OCc2ccccc2)c2[nH]nnc2n1
IC50 (Myeloperoxidase [2]): 110 to 190 nM | half-life [3]: 2.8 h | AUC at 8 h [4]: 22 µM·h | inhibition (INH) [5]: Active | IC50 (Eosinophil peroxidase): 17 nM | IC50 (Thyroid peroxidase): 42000 nM | IC50 (Lactoperoxidase): > 100000 nM | fraction unbound [6]: 0.006 | fraction unbound [7]: 0.127 | Cmax [8]: 31 µM

Nc1cc(OCc2cccc(Cl)c2)c2nn[nH]c2n1
IC50 (Myeloperoxidase [1]): 21 nM

Nc1cc(OCc2ccccc2)c2nn[nH]c2n1
IC50 (Myeloperoxidase [2]): 50 nM | IC50 (Myeloperoxidase [1]): 36 nM | half-life [3]: > 100 h | AUC at 8 h [4]: 11 µM·h | inhibition (INH) [5]: Active

Nc1cc(OCc2ccc(Cl)cc2)c2nn[nH]c2n1
IC50 (Myeloperoxidase [1]): 26 nM

Nc1cc(OCc2nn(-c3ccccc3)nc2C(F)F)c2nn[nH]c2n1
IC50 (Myeloperoxidase [1]): 12 nM

Cn1ccc(-c2cccc(COc3cc(N)nc4[nH]nnc34)c2)n1
IC50 (Myeloperoxidase [1]): 21 nM

Nc1cc(OCc2c(Cl)cccc2Cl)c2nn[nH]c2n1
IC50 (Myeloperoxidase [1]): 6.7 nM

CS(=O)(=O)c1ccccc1COc1cc(N)nc2[nH]nnc12
IC50 (Myeloperoxidase [1]): 720 nM

Nc1cc(SCc2c(Cl)cccc2Cl)c2nn[nH]c2n1
IC50 (Myeloperoxidase [1]): 4.6 nM

Nc1cc(OCc2ncc(-c3ccccc3)o2)c2nn[nH]c2n1
IC50 (Myeloperoxidase [1]): 290 nM

Cc1c(COc2cc(N)nc3[nH]nnc23)cccc1-c1ccn(C)n1
IC50 (Myeloperoxidase [1]): 26 nM | IC50 (Cytochrome P450 3A4): 1500 nM

Nc1cc(SCc2ccccc2F)c2nn[nH]c2n1
IC50 (Myeloperoxidase [2]): 6.8 nM | IC50 (Myeloperoxidase [1]): 8.7 nM | AUC at 8 h [4]: 18 µM·h | IC50 (Eosinophil peroxidase): 22 nM | IC50 (Thyroid peroxidase): 4000 nM | IC50 (Lactoperoxidase): > 8000 nM | fraction unbound [6]: 0.02 | fraction unbound [7]: 0.192 | Cmax [8]: 17 µM | inhibition (Mus musculus [9]): Dose-dependent effect | inhibition (Mus musculus [10]): Active | inhibition in vivo at 10 mg/kg (Mus musculus [11]): 50% | inhibition in vivo at 30 mg/kg (Mus musculus [12]): 74% | concentration [13]: 21 µM | concentration [14]: 70 µM

Nc1cc(OCc2cn(-c3ccccc3)nn2)c2nn[nH]c2n1
IC50 (Myeloperoxidase [1]): 400 nM

Cc1nn(-c2ccccc2)nc1COc1cc(N)nc2[nH]nnc12
IC50 (Myeloperoxidase [1]): 27 nM | IC50 (Cytochrome P450 3A4): 370 nM

Nc1cc(OCc2ccccc2-n2cccn2)c2nn[nH]c2n1
IC50 (Myeloperoxidase [1]): 26 nM

Nc1cc(OCc2cccc(-c3cccc(F)c3)c2)c2nn[nH]c2n1
IC50 (Myeloperoxidase [1]): 21 nM

Cc1c(COc2cc(N)nc3[nH]nnc23)cccc1-c1cccc(F)c1
IC50 (Myeloperoxidase [1]): 23 nM

Nc1cc(OCc2nn(-c3ccccc3)nc2CO)c2nn[nH]c2n1
IC50 (Myeloperoxidase [1]): 250 nM

Nc1cc(OCc2cccc(-c3ccccc3F)c2)c2nn[nH]c2n1
IC50 (Myeloperoxidase [1]): 160 nM

— ChEMBL document CHEMBL4325921, “Potent Triazolopyridine Myeloperoxidase Inhibitors” (ACS Med Chem Lett, 2018)
